The source made the active and inactive calls. The rule behind the calls is not given here.
Legend:
[1] = biological target: Tyrosine-protein kinase JAK2 (Homo sapiens, UniProt O60674); assay: Inhibition of JAK2 (unknown origin) incubated for 40 mins in presence of ATP by Kinase-glo luminescence assay
Aurora kinase A = biological target: T1, Aurora kinase A (Homo sapiens, UniProt O14965); assay: Inhibition of Aurora A (unknown origin) incubated for 40 mins in presence of ATP by Kinase-glo luminescence assay
T1 sequence (O14965 whole entry): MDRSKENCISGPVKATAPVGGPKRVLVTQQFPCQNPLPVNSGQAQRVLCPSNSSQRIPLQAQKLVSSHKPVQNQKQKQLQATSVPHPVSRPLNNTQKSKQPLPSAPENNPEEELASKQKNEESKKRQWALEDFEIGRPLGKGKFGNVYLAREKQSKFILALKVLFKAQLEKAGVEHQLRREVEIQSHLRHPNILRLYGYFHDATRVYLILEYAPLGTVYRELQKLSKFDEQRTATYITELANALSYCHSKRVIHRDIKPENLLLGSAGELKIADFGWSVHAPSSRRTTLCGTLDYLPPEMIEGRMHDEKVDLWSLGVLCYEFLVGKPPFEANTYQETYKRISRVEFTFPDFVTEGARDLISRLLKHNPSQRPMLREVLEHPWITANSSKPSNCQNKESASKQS

Aurora kinase B [2] = biological target: T2, Aurora kinase B (Homo sapiens, UniProt Q96GD4); assay: Inhibition of Aurora B (unknown origin) incubated for 40 mins in presence of ATP by Kinase-glo luminescence assay
T2 sequence (Q96GD4 whole entry): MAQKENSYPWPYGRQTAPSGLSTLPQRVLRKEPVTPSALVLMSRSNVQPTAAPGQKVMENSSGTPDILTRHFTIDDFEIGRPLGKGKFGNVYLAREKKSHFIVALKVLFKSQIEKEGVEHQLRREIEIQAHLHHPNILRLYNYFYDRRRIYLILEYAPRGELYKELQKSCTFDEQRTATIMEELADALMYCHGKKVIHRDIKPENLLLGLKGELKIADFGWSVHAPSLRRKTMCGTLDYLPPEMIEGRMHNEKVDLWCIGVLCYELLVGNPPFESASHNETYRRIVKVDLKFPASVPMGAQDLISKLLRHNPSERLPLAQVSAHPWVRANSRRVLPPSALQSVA
Procedure, shortened: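 Kinase reaction at 30 °C for 40 min in 40 mM Tris pH 7.4, 10 mM MgCl2, 0.1 mg/ml BSA, 1 mM DTT, 10 µM ATP, kinase plus substrate; compounds added from 10% DMSO dilutions (1% DMSO final). Remaining ATP measured by Kinase-Glo Plus luminescence; IC50 from nonlinear regression, normalized dose-response fit.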

K562 [3] = assay: Antiproliferative activity against human K562 cells assessed as reduction in cell growth measured after 72 hrs by CCK8 assay; type: functional, cell-based; conditions: K562, 72 h
HCT-116 [4] = assay: Antiproliferative activity against human HCT116 cells assessed as reduction in cell growth measured after 72 hrs by CCK8 assay; type: functional, cell-based; conditions: HCT-116, 72 h
HUVEC = assay: Cytotoxicity against HUVEC assessed as reduction in cell growth measured after 72 hrs by CCK8 assay; type: cell-based; conditions: Homo sapiens
JAK2/JAK3 (Homo sapiens) [5] = biological target: T3, JAK2/JAK3 (Homo sapiens) (UniProt P52333+O60674); assay: Inhibition of JAK2/3 in human K562 cells assessed as inhibition of STAT5 phosphorylation at 1 to 20 uM measured after 48 hrs by Western blot analysis; type: cell-based; conditions: dose 1-20 µM
T3 sequence (O60674 whole entry, looked up): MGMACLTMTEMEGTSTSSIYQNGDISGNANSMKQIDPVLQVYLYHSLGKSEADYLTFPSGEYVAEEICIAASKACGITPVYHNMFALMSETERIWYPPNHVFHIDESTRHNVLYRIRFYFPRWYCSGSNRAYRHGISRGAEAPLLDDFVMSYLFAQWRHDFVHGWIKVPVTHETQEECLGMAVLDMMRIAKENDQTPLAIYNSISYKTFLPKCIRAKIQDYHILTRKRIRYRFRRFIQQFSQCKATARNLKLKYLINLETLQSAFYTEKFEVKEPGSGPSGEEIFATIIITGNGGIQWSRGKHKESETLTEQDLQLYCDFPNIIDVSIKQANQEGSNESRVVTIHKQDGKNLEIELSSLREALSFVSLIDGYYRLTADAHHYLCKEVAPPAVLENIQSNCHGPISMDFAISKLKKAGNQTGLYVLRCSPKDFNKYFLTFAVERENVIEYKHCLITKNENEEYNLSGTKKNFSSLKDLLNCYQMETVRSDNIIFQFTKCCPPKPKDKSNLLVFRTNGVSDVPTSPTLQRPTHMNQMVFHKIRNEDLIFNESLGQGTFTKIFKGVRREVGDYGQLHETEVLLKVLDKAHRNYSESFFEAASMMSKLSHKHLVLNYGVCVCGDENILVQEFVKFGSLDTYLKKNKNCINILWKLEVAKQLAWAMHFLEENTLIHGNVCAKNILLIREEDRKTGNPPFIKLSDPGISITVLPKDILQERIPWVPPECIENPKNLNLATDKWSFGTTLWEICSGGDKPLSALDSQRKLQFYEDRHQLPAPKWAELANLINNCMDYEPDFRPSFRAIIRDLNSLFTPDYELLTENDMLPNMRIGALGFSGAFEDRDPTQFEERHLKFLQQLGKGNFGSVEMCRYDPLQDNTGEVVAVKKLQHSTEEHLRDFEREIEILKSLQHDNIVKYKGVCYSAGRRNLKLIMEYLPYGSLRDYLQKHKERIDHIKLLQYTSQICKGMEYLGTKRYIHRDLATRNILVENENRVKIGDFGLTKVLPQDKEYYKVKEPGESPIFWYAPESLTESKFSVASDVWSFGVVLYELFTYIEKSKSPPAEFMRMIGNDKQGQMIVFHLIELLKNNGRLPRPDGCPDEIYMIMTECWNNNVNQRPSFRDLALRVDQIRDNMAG
T3 sequence (P52333 whole entry, looked up): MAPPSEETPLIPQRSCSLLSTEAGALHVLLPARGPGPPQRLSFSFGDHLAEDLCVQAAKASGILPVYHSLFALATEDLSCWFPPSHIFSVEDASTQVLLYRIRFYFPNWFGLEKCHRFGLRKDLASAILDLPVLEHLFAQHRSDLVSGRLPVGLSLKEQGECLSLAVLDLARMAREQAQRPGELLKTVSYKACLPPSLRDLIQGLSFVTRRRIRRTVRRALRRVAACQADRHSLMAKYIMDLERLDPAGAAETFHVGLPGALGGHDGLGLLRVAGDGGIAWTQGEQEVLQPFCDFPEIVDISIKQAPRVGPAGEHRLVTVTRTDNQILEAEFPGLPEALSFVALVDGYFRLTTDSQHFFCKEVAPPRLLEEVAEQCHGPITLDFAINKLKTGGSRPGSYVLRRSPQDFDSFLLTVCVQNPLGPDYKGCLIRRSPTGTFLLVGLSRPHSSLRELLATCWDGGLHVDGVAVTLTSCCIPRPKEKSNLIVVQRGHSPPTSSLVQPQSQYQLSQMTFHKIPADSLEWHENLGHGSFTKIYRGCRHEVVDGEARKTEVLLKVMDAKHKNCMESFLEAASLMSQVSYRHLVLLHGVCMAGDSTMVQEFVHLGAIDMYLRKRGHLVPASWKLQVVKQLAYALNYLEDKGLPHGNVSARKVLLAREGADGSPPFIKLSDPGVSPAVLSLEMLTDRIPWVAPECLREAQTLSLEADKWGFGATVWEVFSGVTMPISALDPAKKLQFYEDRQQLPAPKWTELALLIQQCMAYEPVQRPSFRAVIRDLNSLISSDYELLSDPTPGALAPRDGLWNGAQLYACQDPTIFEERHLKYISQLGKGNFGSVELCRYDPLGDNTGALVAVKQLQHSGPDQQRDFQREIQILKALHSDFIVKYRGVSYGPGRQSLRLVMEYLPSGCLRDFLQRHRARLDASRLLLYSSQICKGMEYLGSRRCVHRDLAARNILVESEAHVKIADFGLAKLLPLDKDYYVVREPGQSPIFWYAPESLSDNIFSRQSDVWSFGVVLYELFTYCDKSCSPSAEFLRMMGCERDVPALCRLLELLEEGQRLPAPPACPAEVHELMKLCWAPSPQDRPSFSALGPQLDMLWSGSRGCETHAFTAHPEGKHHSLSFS
Procedure, shortened: (§1)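 K562 or HCT116 cells treated 48 h at 1, 10 and 20 µM alongside untreated control; lysed in cold RIPA, protein by BCA, SDS-PAGE, nitrocellulose transfer, 5% milk block, primary antibody overnight at 4 °C, secondary 1 h; p-Aurora A, p-Aurora B, p-STAT3, p-STAT5 probed with GAPDH loading control.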

JAK2/JAK3 (Homo sapiens) [6] = biological target: T3, JAK2/JAK3 (Homo sapiens); assay: Inhibition of JAK2/3 in human HCT116 cells assessed as inhibition of STAT3 phosphorylation at 1 to 20 uM measured after 48 hrs by Western blot analysis; type: cell-based; conditions: HCT-116, dose 1-20 µM; procedure, shortened: as §1
[7] = biological target: T4, Aurora kinase A (Homo sapiens) (UniProt O14965); assay: Inhibition of Aurora A phosphorylation in human K562 cells incubated for 48 hrs by Western blot analysis; type: cell-based; conditions: dose 1-20 µM; procedure, shortened: as §1
T4 sequence (whole entry): T1 sequence (O14965 whole entry)

Aurora kinase B [8] = biological target: T2, Aurora kinase B; assay: Inhibition of Aurora B phosphorylation in human HCT116 cells incubated for 48 hrs by Western blot analysis; type: cell-based; conditions: HCT-116, dose 1-20 µM; procedure, shortened: as §1
K562 [9] = assay: Cell cycle arrest in human K562 cells assessed as accumulation of diploid cells at G2 phase at 1 uM incubated for 48 hrs by propidium iodide staining based flow cytometric analysis (reference value: 7.73 %); type: functional
K562 [10] = assay: Cell cycle arrest in human K562 cells assessed as accumulation at […] phase at 1 uM incubated for 48 hrs by propidium iodide staining based flow cytometric analysis (reference value: 1.90 %); type: functional
K562 [11] = assay: Cell cycle arrest in human K562 cells assessed as accumulation of diploid cells at G1 phase at 10 uM incubated for 48 hrs by propidium iodide staining based flow cytometric analysis (reference value: 56.33 %); type: functional
K562 [12] = assay: Cell cycle arrest in human K562 cells assessed as accumulation of diploid cells at S phase at 10 uM incubated for 48 hrs by propidium iodide staining based flow cytometric analysis (reference value: 35.94 %); type: functional
K562 [13] = assay: Cell cycle arrest in human K562 cells assessed as accumulation of diploid cells at S phase at 20 uM incubated for 48 hrs by propidium iodide staining based flow cytometric analysis (reference value: 35.94 %); type: functional
HCT-116 [14] = assay: Cell cycle arrest in human HCT116 cells assessed as accumulation of diploid cells at G2 phase at 1 uM incubated for 48 hrs by propidium iodide staining based flow cytometric analysis (reference value: 10.46 %); type: functional
HCT-116 [15] = assay: Cell cycle arrest in human HCT116 cells assessed as accumulation at […] phase at 1 uM incubated for 48 hrs by propidium iodide staining based flow cytometric analysis (reference value: 2.01 %); type: functional
HCT-116 [16] = assay: Cell cycle arrest in human HCT116 cells assessed as accumulation of diploid cells at G1 phase at 10 uM incubated for 48 hrs by propidium iodide staining based flow cytometric analysis (reference value: 77.62 %); type: functional
HCT-116 [17] = assay: Cell cycle arrest in human HCT116 cells assessed as accumulation at […] phase at 10 uM incubated for 48 hrs by propidium iodide staining based flow cytometric analysis (reference value: 2.01 %); type: functional
Homo sapiens = species: Homo sapiens; assay: Selectivity for JAK3 (unknown origin) over Aurora A (unknown origin)
HCT-116 [18] = assay: Cell cycle arrest in human HCT116 cells assessed as accumulation of diploid cells at S phase at 20 uM incubated for 48 hrs by propidium iodide staining based flow cytometric analysis (reference value: 11.92 %); type: functional

Sequence of Tyrosine-protein kinase JAK2 (O60674 whole entry): as the sequence (O60674 whole entry, looked up) above

## O=C(Nc1c[nH]nc1-c1nc(-c2ccc(CN3CCOCC3)cc2)c[nH]1)c1cccc(Cl)c1
[1]
  IC50: 0.166 µM
Aurora kinase A
  IC50: 0.939 µM
Aurora kinase B [2]
  IC50: 0.583 µM
K562 [3]
  IC50: 6.73 µM
HCT-116 [4]
  IC50: 15.1 µM
HUVEC
  IC50: 29 µM
JAK2/JAK3 (Homo sapiens) [5]
  inhibition: Active
JAK2/JAK3 (Homo sapiens) [6]
  inhibition: Active
[7]
  inhibition: Dose-dependent effect
Aurora kinase B [8]
  inhibition: Dose-dependent effect
K562 [9]
  Activity: 8.12%
K562 [10]
  Activity: 1.9%
K562 [11]
  Activity: 47.87%
K562 [12]
  Activity: 35.86%
K562 [13]
  Activity: 35.1%
HCT-116 [14]
  Activity: 13.34%
HCT-116 [15]
  Activity: 2%
HCT-116 [16]
  Activity: 66.57%
HCT-116 [17]
  Activity: 2.01%
Homo sapiens
  Selectivity ratio: 20
HCT-116 [18]
  Activity: 17.92%
